# Bioassay records (PubChem)
# This is a sample that favours compounds with a hit; in the whole collection about 2.2% have one here.
# HIV Rev-RRE inh: HIV-1 Rev-RRE binding inhibitors, primary screen, biochemical, FRET, protein-RNA interaction. inhibition, % at 8 µM. Rev peptide-RRE RNA binding. P05866. AID 704, 2007. 97,000 compounds, 0.79% hits;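 active means inhibition above the screen-wide mean plus 3 SD, cut at about 35% in these data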
#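 Test system – labelled RRE RNA duplex and labelled Rev peptide · Signal – fluorescein-to-Cy5 FRET, 480 nm excitation · Evaluation – % inhibition of FRET ratio versus controls · Benchmarks – DMSO low control, neomycin B high control · Incubation – 5 min RNA-compound premix plus 15 min binding step, 25 °C · Medium – HEPES pH 7.5 salt buffer with EDTA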
# PLK1 kinase inh: human PLK1 kinase inhibitors, primary screen, biochemical, TR-FRET; Serine/threonine-protein kinase PLK1 (Homo sapiens), P53350; recombinant PLK1 kinase, TR-FRET peptide phosphorylation; inhibition, % at 10 µM; 97,000 compounds, 0.53% hits;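 active means inhibition of 50% or more in the single-concentration screen; inactive means inhibition below 50%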
# F-actin modifier: modifiers of F-actin cytoskeleton organization, primary screen, imaging, HUVEC, phalloidin staining, high-content imaging; 91,000 compounds, 0.18% hits; inhibition, % at 2 µM; HUVEC TNFa F-actin phalloidin imaging;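 active means inhibition above the batch mean plus 3 SD and confirmed as a hit by visual image inspection, cut at about 30% in these data, passing the limit was not always enough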
# PLK1 PBD inh: Plk1 polo box domain binding inhibitors, primary screen, biochemical, fluorescence polarization; Plk1 PBD phosphopeptide binding; inhibition, %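 (tested at about 20 µM)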; 97,000 compounds, 0.13% hits; AID 693, 2007; in the data active means inhibition above about 34%, passing the limit was not always enough
# E-sel TNF inh: E-selectin induction blockers in HUVEC – imaging, immunofluorescence, high content, primary screen; 120,000 compounds, 0.71% hits; HUVEC TNFa-induced E-selectin immunofluorescence; inhibition, % at 2 µM;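 active means inhibition above the batch mean plus 3 SD, and confirmed as a hit on visual image review, cut at about 43% in these data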
# FAK inh: FAK kinase inhibitors, primary screen, biochemical | biochemical FAK kinase activity assay | inhibition, %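 (tested at 7 µM)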 | 97,000 compounds, 0.84% hits | Focal adhesion kinase 1 (Homo sapiens), Q05397 | AID 727, 2007; in the data active means inhibition above about 19%
# Target sequence (Q05397 whole entry, looked up): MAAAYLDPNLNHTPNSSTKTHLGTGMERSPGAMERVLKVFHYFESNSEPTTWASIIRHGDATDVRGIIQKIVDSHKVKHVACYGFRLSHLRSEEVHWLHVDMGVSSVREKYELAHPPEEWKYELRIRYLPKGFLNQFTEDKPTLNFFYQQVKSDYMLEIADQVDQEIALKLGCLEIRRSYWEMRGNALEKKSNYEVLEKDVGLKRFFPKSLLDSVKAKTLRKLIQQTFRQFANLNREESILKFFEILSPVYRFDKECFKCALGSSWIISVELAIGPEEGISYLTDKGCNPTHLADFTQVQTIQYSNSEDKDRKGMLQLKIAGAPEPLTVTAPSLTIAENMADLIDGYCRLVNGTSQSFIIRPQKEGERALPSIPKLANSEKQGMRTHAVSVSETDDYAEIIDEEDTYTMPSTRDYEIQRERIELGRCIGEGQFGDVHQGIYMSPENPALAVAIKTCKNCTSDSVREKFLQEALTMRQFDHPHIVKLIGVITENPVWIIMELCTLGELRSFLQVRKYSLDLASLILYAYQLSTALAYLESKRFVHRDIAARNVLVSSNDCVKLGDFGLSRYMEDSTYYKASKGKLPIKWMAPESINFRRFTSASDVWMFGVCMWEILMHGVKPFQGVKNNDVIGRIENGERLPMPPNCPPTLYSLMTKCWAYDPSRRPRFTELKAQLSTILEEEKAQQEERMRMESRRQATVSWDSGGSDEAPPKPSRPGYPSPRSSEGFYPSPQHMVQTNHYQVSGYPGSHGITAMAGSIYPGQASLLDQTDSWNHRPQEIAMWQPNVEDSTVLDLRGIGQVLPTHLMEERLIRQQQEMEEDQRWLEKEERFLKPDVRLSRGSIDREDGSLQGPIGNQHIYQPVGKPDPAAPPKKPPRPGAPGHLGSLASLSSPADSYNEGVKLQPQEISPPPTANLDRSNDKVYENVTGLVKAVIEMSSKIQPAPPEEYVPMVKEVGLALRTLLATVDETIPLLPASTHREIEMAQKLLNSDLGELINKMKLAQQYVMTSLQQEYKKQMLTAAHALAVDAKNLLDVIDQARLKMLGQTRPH
# Hits are given with their value; 0 = inactive; - = no result shown; [ ] = another dose, or the depositor's remark.
SMILES,HIV Rev-RRE inh,PLK1 kinase inh,F-actin modifier,PLK1 PBD inh,E-sel TNF inh,FAK inh
O=C(CCc1c[nH]c2ccccc12)NCC(=O)Nc1ccc(F)c(F)c1F,-,-,-,-,0,-
C=C(C)Cn1c(N2CCC(Cc3ccccc3)CC2)nc2c1c(=O)[nH]c(=O)n2C,0,0,0,0,0,0
N#CC1=C(N)C(C#N)(C#N)C(c2ccc[nH]2)C2CCCC=C12 (stereo unspecified),63.3,0,0,0,0,0
O=C(Cn1nnc(-c2ccc(Cl)cc2)n1)NC1CCN(Cc2ccccc2)CC1,0,0,0,0,100,0
CCOC(=O)C1=C(C)OC(N)=C(C#N)C1c1ccc(C)o1 (stereo unspecified),0,0,0,0,0,0
CCOC(=O)c1ccc(NC(=S)NCCCN2CCN(C3CCCCC3)CC2)cc1,-,-,-,-,0,-
CCN1C(=O)c2cccc3c(S(=O)(=O)NCc4ccccn4)ccc1c23,0,0,30.8,0,0,0
Cc1ccc2[nH]c3c(NCCN4CCOCC4)ncnc3c2c1,-,-,-,-,0,-
CSc1nc(SCC(=O)NCc2ccco2)c2c3c(sc2n1)CN(C)CC3,0,0,-,0,-,22
CCN(CC)c1ccc2cc(-c3nnc(-c4ccc(Br)cc4)o3)c(=O)oc2c1,140.4[fluorescence artefact?],0,0,0,0,0
O=C(Nc1ccc(N2CCOCC2)cc1)c1ccc2nc(-c3ccco3)c(-c3ccco3)nc2c1,0,0,0,0,0,0
Cc1nc2c(sc3nc4c(cc32)COC(C)(C)C4)c(=O)o1,0,0,0,0,81.3,0
COc1cc(/C=C(\C#N)c2nc3ccccc3[nH]2)c([N+](=O)[O-])cc1OCc1ccccc1,0,0,0,0,0,0
O=C(Nc1ccccc1O)c1c(O)c2c([nH]c1=O)CCCC2,-,-,-,-,0,-
CCOc1ccc(C2C(C#N)=C(N)SC(N)=C2C#N)cc1OC,-,-,-,-,0,-
COC(=O)C1=C(N)Oc2cc(N(C)C)ccc2C1c1ccccc1OC (stereo unspecified),37.1,0,0,0,-,0
CCOC(=O)c1ccc2c(c1)N(CC)/C(=C\C=C1/SC(=S)N(CC)C1=O)N2CC,133.3[fluorescence artefact?],0,0,0,0,0
Cc1ccc(C(=O)Nc2ccc(O)cc2C(=O)O)cc1,0,0,0,0,61.1,0
O=C(CSC1=N/C(=C/c2ccco2)C(=O)N1c1ccc(OC(F)F)cc1)NC1CCS(=O)(=O)C1 (stereo unspecified),-,-,-,-,0,-
Cc1c(C(=O)O)nn(-c2ccccc2)c(=O)c1C#N,0,62.8,-,0,-,0
CCc1cc2c(=O)[nH]cnc2s1,0,0,0,0,0,0
CCC(C(=O)OC)n1c(-c2ccccc2)nc2ccccc2c1=O (stereo unspecified),-,-,-,-,64.1,-
S=C(Nc1ccc(N2CCOCC2)cc1)Nc1ccc2nc(-c3ccco3)c(-c3ccco3)nc2c1,103.6[fluorescence artefact?],0,0,0,0,0
CC(C)CC1C(C#N)=C(N)SC(N)=C1C#N,0,0,0,0,0,0
O=S(=O)(c1cccc(Cl)c1Cl)N1CCCCC1,0,0,0,0,0,0
SMILES,HIV Rev-RRE inh,PLK1 kinase inh,F-actin modifier,PLK1 PBD inh,E-sel TNF inh,FAK inh
COc1cc(C2C(C#N)=C(N)OC3=C2C(=O)CCC3)c([N+](=O)[O-])cc1OC (stereo unspecified),48.0,0,0,0,0,0
CC(C)COC(=O)c1cccc2c1-c1ccccc1/C2=N\O,0,0,0,0,0,55
Cc1ccc2oc(Nc3nc(-c4ccccc4)cc(=O)[nH]3)nc2c1,-,-,-,-,100,-
CC(=O)c1nnn(-c2nc(N)nc(N(c3ccccc3)c3ccccc3)n2)c1C,0,0,0,0,60.7,0
CCOC(=O)N1CCC(N2C(=O)c3cc(C(=O)NC4CCCCC4)ccc3C2O)CC1 (stereo unspecified),0,61,-,0,-,0
C/C(=N\NC(=O)c1cc(-c2cccc([N+](=O)[O-])c2)n[nH]1)c1ccccc1O,-,-,-,-,0,-
N#CC1=C(N)SC(N)=C(C#N)C1c1cccc(Oc2ccccc2)c1,80,0,0,0,0,0
CCC(CC)C(=O)N(c1ccc(F)cc1)C1C=CS(=O)(=O)C1 (stereo unspecified),0,0,0,0,-,0
N#CC1=C(N)SC(N)=C(C#N)C1c1ccc(C(F)(F)F)cc1,41.8,0,0,0,0,0
Cc1cccc2nc(-c3cccc(NC(=O)c4ccc(Cl)cc4)c3)cn12,-,-,-,-,0,-
CC(C)CNC(=O)c1ccc(NC(=O)c2cccs2)cc1,-,-,-,-,0,-
CCOc1ccc(N(CC(=O)Nc2ccc(OC)cc2)S(=O)(=O)c2c(C)noc2C)cc1,0,0,0,0,-,0
O=C(Nc1ccc(F)cc1)N(Cc1ccco1)Cc1cc2cc3c(cc2[nH]c1=O)OCO3,36.8,0,0,0,0,0
CCCCN(C(=O)c1cc(OC)c(OC)c(OC)c1)C1=CC2CCC(C1)N2C (stereo unspecified),0,0,0,0,98,0
CCN(C(=O)COC(=O)c1cc(C)n(-c2ccc(F)cc2)c1C)C1CCS(=O)(=O)C1 (stereo unspecified),0,0,0,0,100,0
CCN(CC)c1ccc2cc(-c3nc4ccccc4n3C)c(=O)oc2c1,132.0[fluorescence artefact?],0,0,0,-,0
CCOC(=O)/C(=C\Nc1ccccc1C(F)(F)F)Sc1ncc(C(F)(F)F)cc1Cl,0,0,0,0,-,0
COC(=O)c1ccc2c(=O)n(CC3CCCO3)c(SCC(=O)NCCc3ccc(S(N)(=O)=O)cc3)nc2c1 (stereo unspecified),-,-,-,-,0,-
Cc1ccc(OCC(=O)N2CCN(C(=O)Cc3ccccc3)CC2)cc1,0,0,71,0,0,0
CCNc1ccc(Br)cc(C(=O)/C=C/c2ccccc2Cl)c1=O,77[fluorescence artefact?],0,0,0,0,0
CCOC(=O)Cc1csc(NC(=O)COc2ccc(OC)cc2)n1,0,0,0,0,90.7,0
Cn1c(CCNC(=O)C2CCCCC2)nc2cc(NC(=O)c3cccs3)ccc21,-,-,-,-,63.1,-
CN(C)c1ccc(-c2nc3ccccn3c2/N=C/c2ccc(Br)cc2)cc1,-,-,-,-,0,-
CC1CN(Cc2nc3c(c(=O)[nH]c(=O)n3C)n2CCN2CCOCC2)CC(C)O1 (stereo unspecified),0,0,0,0,0,0
CC1Cc2cc(/C(O)=C3/C(=O)C(=O)N(CCCn4ccnc4)C3c3ccncc3)ccc2O1 (stereo unspecified),0,0,0,0,58.3,0
SMILES,HIV Rev-RRE inh,PLK1 kinase inh,F-actin modifier,PLK1 PBD inh,E-sel TNF inh,FAK inh
CCOc1ccc2c(c1)c(N=O)c(O)n2C,-,-,-,-,0,-
COc1ccc(-c2nnc(SCC(=O)N3CCCc4ccccc43)o2)cc1OC,0,0,34,0,0,0
Cc1ccc(Cl)cc1N1CCN(C(=O)Cc2ccc(-n3c(=O)[nH]c4ccsc4c3=O)cc2)CC1,-,-,-,-,0,-
O=C(CC1Nc2ccccc2NC1=O)c1ccccc1 (stereo unspecified),73,0,0,0,0,0
COC(=O)c1c(C)c2c(C)cc3ccccn3c-2c1C(=O)OC,45.9,0,0,0,0,0
Cc1ccc(C)c(NC(=O)CSc2nnc([C@@H](N)Cc3ccccc3)o2)c1,0,0,0,0,61.7,0
CN(C)S(=O)(=O)c1ccc(C(=O)Nc2ccc(F)cc2F)cc1,0,65.6,-,0,-,0
Cc1ccc(C)c2nc3sc(C(=O)O)cc3cc12,-,-,-,-,0,-
